Data reported in ChEMBL document CHEMBL1150253, “Synthesis and anti-platelet evaluation of 2-benzoylaminobenzoate analogs” (Bioorg Med Chem, 2008).

How the values were obtained:
Blood [1] = experiment: Inhibition of U46619-induced platelet aggregation in human blood after 3 mins by turbidimetric assay; type: functional, tissue-based; settings: 0.05 h
Summary of the method: (§1)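 Washed human platelets were prepared from ACD-anticoagulated blood of healthy volunteers who had taken no drugs for two weeks. They were resuspended at 3 × 10⁸/ml in Tyrode's solution with Ca²⁺ 2 mM, glucose 11.1 mM and BSA 3.5 mg/ml. Platelets were preincubated with DMSO (0.5%) or compound at 37 °C for 3 min, stirring at 1200 rpm. Inducers were arachidonic acid, collagen, U46619 or thrombin (0.1 U/ml). Aggregation was read by light transmission. IC50 is mean ± SEM, n = 3.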

Blood [2] = experiment: Inhibition of collagen-induced platelet aggregation in human blood after 3 mins by turbidimetric assay; settings: 0.05 h
Blood [3] = experiment: Inhibition of thrombin-induced platelet aggregation in human blood after 3 mins by turbidimetric assay; settings: 0.05 h
Blood [4] = experiment: Inhibition of arachidonic acid-induced platelet aggregation in human blood after 3 mins by turbidimetric assay; type: functional, tissue-based; settings: 0.05 h; summary of the method: as §1
Platelet [5] = experiment: Inhibition of arachidonic acid-induced TxB2 formation in human platelet at 1 uM per 3 x 10^8 platelets by immunoassay; type: functional
Summary of the method: (§2)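 Washed human platelets were suspended in Tyrode's solution with Ca²⁺, glucose and BSA and preincubated with DMSO or compound at 37 °C for 3 min. Arachidonic acid was then added. After 5 min the reaction was stopped with EDTA (2 mM) plus indomethacin. Samples were centrifuged for 3 min at 13,000 rpm. Supernatant TxB2 was measured by enzyme immunoassay and expressed per 3 × 10⁸ platelets. Values are mean ± SEM, n = 3.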

Platelet [6] = experiment: Inhibition of arachidonic acid-induced TxB2 formation in human platelet at 0.5 uM per 3 x 10^8 platelets by immunoassay; type: functional; summary of the method: as §2
Platelet [7] = experiment: Inhibition of arachidonic acid-induced TxB2 formation in human platelet at 200 uM per 3 x 10^8 platelets by immunoassay; type: functional; summary of the method: as §2

| Structure (SMILES) | IC50 (Blood [1]) | IC50 (Blood [2]) | IC50 (Blood [3]) | IC50 (Blood [4]) | Activity (Platelet [5]) | Activity (Platelet [6]) | Activity (Platelet [7]) |
| --- | --- | --- | --- | --- | --- | --- | --- |
| CCCCOC(=O)c1ccc(Cl)cc1NC(=O)c1ccccc1OC | > 100 µM | > 100 µM | > 100 µM | > 100 µM | – | – | – |
| CCOC(=O)c1ccc(Cl)cc1NC(=O)c1ccccc1Cl | > 100 µM | 7.6 µM | > 100 µM | 1 µM | – | – | – |
| CCCOC(=O)c1ccc(Cl)cc1NC(=O)c1ccccc1C | > 100 µM | 8.3 µM | > 100 µM | 2.2 µM | – | – | – |
| CCCCOC(=O)c1ccc(Cl)cc1NC(=O)c1c(Cl)cccc1Cl | > 100 µM | > 100 µM | > 100 µM | > 100 µM | – | – | – |
| CCCOC(=O)c1ccc(F)cc1NC(=O)c1ccccc1Br | – | 16.7 µM | > 100 µM | 3.3 µM | – | – | – |
| CCCOC(=O)c1ccc(Cl)cc1NC(=O)c1ccccc1F | > 100 µM | 11.6 µM | > 100 µM | 1.6 µM | – | – | – |
| CCCOC(=O)c1ccc(F)cc1NC(=O)c1ccccc1Cl | – | 9.3 µM | > 100 µM | 1.6 µM | – | – | – |
| CCCCOC(=O)c1ccc(Cl)cc1NC(=O)c1ccccc1F | > 100 µM | 32.1 µM | > 100 µM | 3 µM | – | – | – |
| CC(C)OC(=O)c1ccc(Cl)cc1NC(=O)c1ccccc1F | > 100 µM | 36.7 µM | > 100 µM | > 100 µM | – | – | – |
| CCCCOC(=O)c1ccc(Cl)cc1NC(=O)c1ccccc1C | > 100 µM | 76.2 µM | > 100 µM | 4.7 µM | – | – | – |
| CCCCOC(=O)c1ccc(Cl)cc1NC(=O)c1c(F)cccc1F | > 100 µM | 21.8 µM | > 100 µM | 1.5 µM | – | – | – |
| CCCOC(=O)c1ccc(C)cc1NC(=O)c1ccccc1C | – | 20.1 µM | > 100 µM | 5.8 µM | – | – | – |
| CCOC(=O)c1ccc(Cl)cc1NC(=O)c1c(Cl)cccc1Cl | > 100 µM | 32.3 µM | > 100 µM | 68.3 µM | – | – | – |
| CC(C)OC(=O)c1ccc(Cl)cc1NC(=O)c1c(F)cccc1F | > 100 µM | 28.8 µM | > 100 µM | > 100 µM | – | – | – |
| CCCOC(=O)c1ccc(Cl)cc1NC(=O)c1ccccc1Cl | > 100 µM | 2.3 µM | > 100 µM | 0.7 µM | 32.52 ng | 62.56 ng | – |
| CCCOC(=O)c1ccc(F)cc1NC(=O)c1ccccc1OC | – | 33.2 µM | > 100 µM | 31.5 µM | – | – | – |
| CCCNC(=O)c1ccc(Cl)cc1NC(=O)c1ccccc1F | > 100 µM | 8.7 µM | > 100 µM | 1.9 µM | – | – | – |
| CC(C)OC(=O)c1ccc(Cl)cc1NC(=O)c1ccccc1Cl | > 100 µM | 8.51 µM | > 100 µM | 82.2 µM | – | – | – |
| CCCOC(=O)c1ccc([N+](=O)[O-])cc1NC(=O)c1ccccc1Br | – | 4.9 µM | > 100 µM | 2.5 µM | – | – | – |
| CCOC(=O)c1ccc(F)cc1NC(=O)c1ccccc1Cl | – | 11 µM | – | 4.1 µM | – | – | – |
| CCCOC(=O)c1ccc(F)cc1NC(=O)c1ccccc1C | – | 25.1 µM | > 100 µM | 2 µM | – | – | – |
| CCCOC(=O)c1ccc([N+](=O)[O-])cc1NC(=O)c1ccccc1F | – | 3.5 µM | > 100 µM | 4.7 µM | – | – | – |
| CCCOC(=O)c1ccc(Cl)cc1NC(=O)c1c(Cl)cccc1Cl | > 100 µM | 29.7 µM | > 100 µM | 38.4 µM | – | – | – |
| CC(=O)Oc1ccccc1C(=O)O [ASPIRIN] | > 100 µM | 153 µM | > 100 µM | 150 µM | – | – | 26.68 ng |
| CCOC(=O)c1ccc(Cl)cc1NC(=O)c1ccccc1F | > 100 µM | 20.1 µM | > 100 µM | 3.8 µM | – | – | – |
| CCCOC(=O)c1ccc(C)cc1NC(=O)c1ccccc1Br | – | 27.3 µM | – | 3.1 µM | – | – | – |
| CCCOC(=O)c1ccc(Cl)cc1NC(=O)c1ccccc1Br | > 100 µM | 9.5 µM | > 100 µM | 3.5 µM | – | – | – |

| Structure (SMILES) | IC50 (Blood [1]) | IC50 (Blood [2]) | IC50 (Blood [3]) | IC50 (Blood [4]) | Activity (Platelet [5]) | Activity (Platelet [6]) | Activity (Platelet [7]) |
| --- | --- | --- | --- | --- | --- | --- | --- |
| CCCOC(=O)c1ccc(C)cc1NC(=O)c1ccccc1F | – | 11.3 µM | > 100 µM | 0.9 µM | – | – | – |
| CCOC(=O)c1ccc(Cl)cc1NC(=O)c1ccccc1Br | > 100 µM | 13.9 µM | > 100 µM | 3.6 µM | – | – | – |
| CCCCNC(=O)c1ccc(Cl)cc1NC(=O)c1ccccc1F | > 100 µM | 2.2 µM | > 100 µM | 3.5 µM | – | – | – |
| CCCNC(=O)c1ccc(Cl)cc1NC(=O)c1c(F)cccc1F | > 100 µM | 1 µM | > 100 µM | 2.9 µM | – | – | – |
| CCCOC(=O)c1ccc(Cl)cc1NC(=O)c1c(F)cccc1F | > 100 µM | – | 48.8 µM | 0.5 µM | 7.74 ng | 45.47 ng | – |
| CCCNC(=O)c1ccc(Cl)cc1NC(=O)c1ccccc1Cl | > 100 µM | 4.1 µM | > 100 µM | 3.4 µM | – | – | – |
| CCCCOC(=O)c1ccc(Cl)cc1NC(=O)c1ccccc1Cl | > 100 µM | 19.5 µM | > 100 µM | 2.1 µM | – | – | – |
| CCCNC(=O)c1ccc(Cl)cc1NC(=O)c1ccccc1OC | > 100 µM | 11.1 µM | > 100 µM | 6 µM | – | – | – |
| COC(=O)c1ccc(Cl)cc1NC(=O)c1c(F)cccc1F | > 100 µM | – | > 100 µM | 0.7 µM | 29.48 ng | 61.18 ng | – |
| CCCOC(=O)c1ccc(C)cc1NC(=O)c1ccccc1Cl | – | 7.8 µM | – | 1.6 µM | – | – | – |
| CCOC(=O)c1ccc(Cl)cc1NC(=O)c1ccccc1OC | > 100 µM | 46.4 µM | > 100 µM | 4.9 µM | – | – | – |
| CCCOC(=O)c1ccc(F)cc1NC(=O)c1ccccc1F | – | 14.5 µM | > 100 µM | 1.6 µM | – | – | – |
| CCCOC(=O)c1ccc([N+](=O)[O-])cc1NC(=O)c1ccccc1Cl | – | 2.9 µM | > 100 µM | 2 µM | – | – | – |
| CCCCNC(=O)c1ccc(Cl)cc1NC(=O)c1c(F)cccc1F | > 100 µM | 1 µM | > 100 µM | 3.5 µM | – | – | – |
| COc1ccc2c(c1)c(CC(=O)O)c(C)n2C(=O)c1ccc(Cl)cc1 [INDOMETHACIN] | > 100 µM | 0.4 µM | > 100 µM | 0.12 µM | – | 3.09 ng | – |
| CCCNC(=O)c1ccc(Cl)cc1NC(=O)c1ccccc1C | > 100 µM | 10.3 µM | > 100 µM | 8.4 µM | – | – | – |
| CCOC(=O)c1ccc(F)cc1NC(=O)c1ccccc1C | – | 36.1 µM | – | 21.1 µM | – | – | – |
| COC(=O)c1ccc(Cl)cc1NC(=O)c1c(Cl)cccc1Cl | > 100 µM | 3.4 µM | > 100 µM | 12.6 µM | – | – | – |
| CCCCOC(=O)c1ccc(Cl)cc1NC(=O)c1ccccc1Br | > 100 µM | 50.4 µM | > 100 µM | 7.1 µM | – | – | – |
| CCCNC(=O)c1ccc(Cl)cc1NC(=O)c1ccccc1Br | > 100 µM | 3.4 µM | > 100 µM | 1.5 µM | – | – | – |
| CCOC(=O)c1ccc(Cl)cc1NC(=O)c1c(F)cccc1F | > 100 µM | – | > 100 µM | 0.9 µM | – | – | – |
| CCCCNC(=O)c1ccc(Cl)cc1NC(=O)c1ccccc1Cl | > 100 µM | 1.1 µM | > 100 µM | 3.4 µM | – | – | – |
| CCCOC(=O)c1ccc(Cl)cc1NC(=O)c1ccccc1OC | > 100 µM | > 100 µM | > 100 µM | 23.4 µM | – | – | – |
| CCCOC(=O)c1ccc(C)cc1NC(=O)c1ccccc1OC | – | 62.5 µM | > 100 µM | 10.4 µM | – | – | – |
| CCCOC(=O)c1ccc([N+](=O)[O-])cc1NC(=O)c1ccccc1OC | – | > 100 µM | > 100 µM | > 100 µM | – | – | – |
| CCOC(=O)c1ccc(Cl)cc1NC(=O)c1ccccc1C | > 100 µM | 15.9 µM | > 100 µM | 4.9 µM | – | – | – |
| CCCOC(=O)c1ccc([N+](=O)[O-])cc1NC(=O)c1ccccc1C | – | 8 µM | > 100 µM | 4.7 µM | – | – | – |
